The source of these data is ChEMBL document CHEMBL2021854, “2-Aminopyrimidine based 4-aminoquinoline anti-plasmodial agents. Synthesis, biological activity, structure-activity relationship and mode of action studies” (Eur J Med Chem, 2012).

For data set [1], the system named is Influenza B virus. As to the kind of experiment: Antiviral activity against Influenza B virus infected in MDCK cells assessed as inhibition of virus-induced cytopathogenicity after 4 days by colorimetric formazan-based MTS assay. The following applies: 96 h. The class given is functional, organism-based. (In general: Cytopathic effects are the visible damage that an infection or toxin causes in cultured cells.)

Data set [2] deals with Influenza A virus. As to the kind of experiment: Antiviral activity against Influenza A virus H3N2 infected in MDCK cells assessed as inhibition of virus-induced cytopathogenicity after 4 days by colorimetric formazan-based MTS assay. The class given is functional, organism-based. The following applies: 96 h.
Data set [3] relates to Influenza A virus. As to the kind of experiment: Antiviral activity against Influenza A virus H3N2 infected in MDCK cells assessed as reduction visual scoring of virus-induced cytopathogenicity after 4 days. Format: functional, organism-based. The following applies: 96 h. In short, it runs like this:
(§1)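 MDCK monolayers infected with 100 CCID50 of influenza A (H1N1 or H3N2) or influenza B, with varying compound concentrations. Cytopathicity read when untreated infected controls reached complete CPE.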

Data set [4] concerns Influenza B virus. As to the kind of experiment: Antiviral activity against Influenza B virus infected in MDCK cells assessed as reduction visual scoring of virus-induced cytopathogenicity after 4 days. The class given is functional, organism-based. The following applies: 96 h. The method, boiled down:
as §1

Data set [5] in a line: Cytotoxicity against MDCK cells assessed as minimum compound concentration required to causes microscopically detectable alteration of normal cell morphology. Format: cell-based, Canis lupus familiaris. The note with it: dog. In short, it runs like this:
(§2)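 Confluent, non-proliferating cell cultures were exposed to the compounds. The endpoint was the minimum concentration producing a microscopically detectable alteration of normal cell morphology.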

A short description of data set [6]: Cytotoxicity against human HEL cells assessed as minimum compound concentration required to causes microscopically detectable alteration of normal cell morphology. The class given is cell-based. The method, boiled down: as §2
For the next data set, the system named is HeLa. As to the kind of experiment: Cytotoxicity against human HeLa cells assessed as cell viability by colorimetric formazan-based MTS assay. For orientation: Tetrazolium dyes change colour on reduction, which living cells bring about.
Data set [7] has as its system Vesicular stomatitis virus. As to the kind of experiment: Antiviral activity against Vesicular stomatitis virus infected in HEL cells assessed as inhibition of virus-induced cytopathogenicity after 4 days. Format: functional, organism-based. The note with it: 96 h. In short, it runs like this:
(§3)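 Confluent HEL or HeLa monolayers infected with 100 CCID50 of virus in the presence of varying compound concentrations.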

Data set [8] concerns Plasmodium falciparum. Nature of the data set: Antiplasmodial activity chloroquine-sensitive Plasmodium falciparum 3D7 infected in human A+ erythrocytes assessed as inhibition of [3H]-hypoxanthine incorporation after 24 hrs by scintillation counting. Format: functional, organism-based.
Data set [9] concerns Plasmodium falciparum. Nature of the data set: Resistant factor, ratio of IC50 for chloroquine-resistant Plasmodium falciparum K1 to IC50 for chloroquine-sensitive Plasmodium falciparum 3D7. The class given is functional. The method, boiled down:
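Resistance factor computed as IC50 against K1 divided by IC50 against 3D7, both from the [3H]hypoxanthine incorporation assay.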

The nature of data set [10]: Inhibition of beta-hematin formation assessed as Ferriprotoporphyrin IX biomineralisation at 1 mg/ml after 24 hrs. Format: functional. In short, it runs like this:
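Hemin chloride (0.5 mg/ml in DMSO) mixed with 0.5 M sodium acetate buffer pH 4.4 and drug or solvent control, incubated 37 °C for 24 h. Pellet washed with DMSO to remove unreacted hemin, dissolved in 0.1 N NaOH, absorbance read at 405 nm; percent inhibition relative to control. Highest concentration tested 1 mg/ml.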

The subject of data set [11] is Plasmodium falciparum. As to the kind of experiment: Antiplasmodial activity chloroquine-resistant Plasmodium falciparum K1 infected in human A+ erythrocytes assessed as inhibition of [3H]-hypoxanthine incorporation after 24 hrs by scintillation counting. The class given is functional, organism-based.
The test system of the next data set is Human alphaherpesvirus 3. As to the kind of experiment: Antiviral activity against […] expressing thymidine kinase infected in HEL cells assessed as reduction of virus plaque formation after 4 days. Format: functional, cell-based. The following applies: Human alphaherpesvirus 3, strain Oka vaccine, 96 h.
The test system of a further data set is Human alphaherpesvirus 1. Nature of the data set: Antiviral activity against HSV1 KOS infected in HEL cells assessed as inhibition of virus-induced cytopathogenicity after 4 days. Format: functional, organism-based. The following applies: Human alphaherpesvirus 1, KOS, 96 h. In short, it runs like this: as §3
Another data set has as its system Human alphaherpesvirus 2. Nature of the data set: Antiviral activity against HSV2 G infected in HEL cells assessed as inhibition of virus-induced cytopathogenicity after 4 days. Format: functional, organism-based. The note with it: Human alphaherpesvirus 2, strain G, 96 h. The method, boiled down: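 Confluent HEL, Vero or HeLa monolayers were inoculated with 100 CCID50 of virus in the presence of varying concentrations of compound. Cytopathicity was scored when it reached completion in untreated, virus-infected control cultures.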

The subject of data set [12] is Human betaherpesvirus 5. Nature of the data set: Antiviral activity against Cytomegalovirus AD-169 infected in HEL cells assessed as inhibition of virus plaque formation after 4 days. Format: functional, organism-based. The following applies: Human betaherpesvirus 5, AD169, HEL, 96 h.
Data set [13] relates to Human betaherpesvirus 5. Nature of the data set: Antiviral activity against Human cytomegalovirus Davis infected in HEL cells assessed as inhibition of virus plaque formation after 4 days. The class given is functional, organism-based. The following applies: Human betaherpesvirus 5, Davis, 96 h.
A further data set has as its system Felid alphaherpesvirus 1. Nature of the data set: Antiviral activity against Feline herpesvirus infected in cat CRFK cells assessed as inhibition of virus-induced cytopathic effect after 4 days by colorimetric formazan-based MTS assay. Format: functional, organism-based. The following applies: Felid alphaherpesvirus 1, CRFK, 96 h.
The nature of data set [14]: Cytotoxicity against cat CRFK cells assessed as cell viability by colorimetric formazan-based MTS assay. Details: species or system Felis catus. The note with it: CRFK cells.
Data set [15] concerns Feline infectious peritonitis virus. Nature of the data set: Antiviral activity against FIPV infected in cat CRFK cells assessed as inhibition of virus-induced cytopathic effect after 4 days by colorimetric formazan-based MTS assay. The class given is functional, cell-based. The note with it: Alphacoronavirus 1, CRFK, 96 h.

Values after ≈ are worked out from the molar mass of the structure shown. Bounds are passed on as bounds.

As a reminder, the EC50 is the midpoint of the concentration-response curve. In the case of `CC(N)C12CC3CC(CC(C3)C1)C2` (stereo unspecified) [RIMANTADINE], the EC50 in the data set on Influenza B virus [1], in the data set on Influenza A virus [2], in the data set on Influenza A virus [3] and in the data set with Influenza B virus [4] was > 200 µM in each case. Further, in data set [5], the MCC was > 200 µM.
By CC50 is commonly meant the concentration that lowers cell viability or growth by half. As to `Nc1nc2c(ncn2COCCO)c(=O)[nH]1` [ACYCLOVIR], the MCC in data set [6] was > 250 µM. Also, the CC50 in the data set on HeLa came out at 541 µM. Besides, the EC50 in data set [7] is > 250 µM.
In general, IC50 refers to the point on the concentration scale where inhibition reaches its midpoint. Broadly, the inhibition is the share of the control response that was lost under treatment. As to `Cc1nc(NCCCNc2ccnc3cc(Cl)ccc23)nc(-c2ccc([N+](=O)[O-])cc2)c1C(=O)OC(C)C`, the IC50 turned out to be 500 nM in the data set with Plasmodium falciparum [8] and 176 nM in the data set on Plasmodium falciparum [11]. Moreover, in the data set with Plasmodium falciparum [9], the “Ratio IC50” value is reported as 0.3518. Besides, the inhibition in [10] was 94%.
`O=c1[nH]c(=O)n([C@H]2C[C@H](O)[C@@H](CO)O2)cc1/C=C/Br` [BRIVUDINE]: the MCC in [6] is > 250 µM. In the data set on HeLa, the CC50 is 362 µM. Besides, the EC50 in data set [7] is > 250 µM; in the data set on Human alphaherpesvirus 3, 19 nM.
On to `Cc1nc(NCCCCNc2ccnc3cc(Cl)ccc23)nc(-c2cccc([N+](=O)[O-])c2)c1C(=O)OC(C)C`, for which the IC50 in the data set on Plasmodium falciparum [8] came out at 697 nM; in the data set on Plasmodium falciparum [11], 192 nM. Further, in the data set on Plasmodium falciparum [9], the “Ratio IC50” value was 0.2756. Besides, in data set [10], the inhibition amounted to 92%.
Regarding `Nc1ccn(C[C@@H](CO)OCP(=O)(O)O)c(=O)n1` [CIDOFOVIR], the concentration giving a half-maximal response (EC50) was 900 nM in the data set with Human alphaherpesvirus 1; 900 nM with Human alphaherpesvirus 2; 369 nM in the data set on Human betaherpesvirus 5 [12]; > 250 µM in data set [7]; 102 nM in the data set on Human betaherpesvirus 5 [13]. In data set [6], the MCC was > 317 µM. Further, the CC50 in the data set on HeLa came to 50.8 µM.
As for `Cc1nc(NCCCNc2ccnc3cc(Cl)ccc23)nc(-c2ccccc2[N+](=O)[O-])c1C(=O)OC(C)C`, the IC50 with Plasmodium falciparum [8] is 1960 nM; with Plasmodium falciparum [11] it was 229 nM. The “Ratio IC50” value with Plasmodium falciparum [9] was 0.1173. Further, the inhibition in [10] was determined as 89%.
On to `CCOC(=O)c1c(C)nc(NCCCCCCCCNc2ccnc3cc(Cl)ccc23)nc1-c1ccccc1`, for which the IC50 in the data set with Plasmodium falciparum [8] was found to be 252 nM; with Plasmodium falciparum [11] it was 516 nM. The “Ratio IC50” value in the data set with Plasmodium falciparum [9] is recorded as 2.047. For the same molecule, the inhibition in data set [10] amounted to 56%.
For the molecule `CCOC(=O)c1c(C)nc(NCCCCCCCCCCCCNc2ccnc3cc(Cl)ccc23)nc1-c1ccccc1`, the IC50 in the data set on Plasmodium falciparum [8] came out at 265 nM; in the data set with Plasmodium falciparum [11], 854 nM. Further, the “Ratio IC50” value in the data set on Plasmodium falciparum [9] is given as 3.22.
Turning to `CC(=O)N[C@H]1[C@@H](OP(=O)(O)OP(=O)(O)OC[C@H]2O[C@@H](n3ccc(=O)[nH]c3=O)[C@H](O)[C@@H]2O)O[C@H](CO)[C@@H](O)[C@@H]1O[C@@](C)(OP(=O)(O)O)C(=O)O`, the figures for the EC50 (in the data set with Felid alphaherpesvirus 1; in [15]) were 0.8 µg/mL (≈ 1.03 µM) and 1.5 µg/mL (≈ 1.93 µM), respectively. In data set [14], the CC50 was determined as 15.8 µg/mL (≈ 20.4 µM).
